For four compounds, GI50 and TGI results are on record in ChEMBL document CHEMBL3232876, “Novel R-(+)-limonene-based thiosemicarbazones and their antitumor activity against human tumor cell lines” (Eur J Med Chem, 2014).

Structures are written as SMILES.

The subject of one series is NCI-H460. In words: Growth inhibition of human NCI-H460 cells after 48 hrs by sulforhodamine B assay. The conditions noted are these: NCI-H460, 48 h. The format is functional. In a few lines:
(§1)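 Tumour lines from NCI and Vero from the Rio de Janeiro Cell Bank, grown in RPMI 1640 with 5% fetal bovine serum, with penicillin:streptomycin added to experimental cultures. Each compound was tested at four 10-fold dilutions; sulforhodamine B staining at time zero and 48 h. Proliferation was calculated against T0 and drug-free controls, and GI50 came from sigmoidal regression of the concentration-response curves. Representative experiment in triplicate.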

For a further series, the system named is 786-0. In words: Growth inhibition of human 786-0 cells after 48 hrs by sulforhodamine B assay. Type of series: functional. The conditions noted are these: 786-0, 48 h. In a few lines: as §1
A further series deals with MCF7. In words: Growth inhibition of human MCF7 cells after 48 hrs by sulforhodamine B assay. Type of series: functional. The conditions noted are these: MCF7, 48 h. Summed up: as §1
In the next series the test system is PC-3. In words: Growth inhibition of human PC3 cells after 48 hrs by sulforhodamine B assay. Type of series: functional. The conditions noted are these: PC-3, 48 h. In a few lines:
as §1

The nature of series [1]: Growth inhibition of human UACC62 cells after 48 hrs by sulforhodamine B assay. Type of series: functional. The conditions noted are these: UACC-62, 48 h. Summed up: as §1
In another series the test system is U-251. In words: Growth inhibition of human U251 cells after 48 hrs by sulforhodamine B assay. The conditions noted are these: U-251, 48 h. Type of series: functional. Summed up:
as §1

A further series deals with HT-29. In words: Growth inhibition of human HT-29 cells after 48 hrs by sulforhodamine B assay. Type of series: functional. The conditions noted are these: HT-29, 48 h. In a few lines: as §1
A short description of series [2]: Growth inhibition of human NCI-ADR-RES cells after 48 hrs by sulforhodamine B assay. The format is functional. Summed up:
as §1

Series [3] is described as follows: Growth inhibition of human OVCAR3 cells after 48 hrs by sulforhodamine B assay. The conditions noted are these: OVCAR-3, 48 h. Type of series: functional. In a few lines:
as §1

A short description of series [4]: (§2) Growth inhibition of African green monkey Vero cells after 48 hrs by sulforhodamine B assay. Type of series: cell-based. The conditions noted are these: chlorocebus sabaeus, Vero cells. Summed up:
as §1

A further series deals with K562. In words: Growth inhibition of human K562 cells after 48 hrs by sulforhodamine B assay. Type of series: functional. The conditions noted are these: K562, 48 h. Summed up:
as §1

The next series deals with Vero. The description is as §2. Type of series: cell-based. The conditions noted are these: chlorocebus sabaeus, vero, 48 h. In a few lines:
as §1

For the compound `CC(=O)O[C@H]1C(=O)[C@@]2(C)[C@H]([C@H](OC(=O)c3ccccc3)[C@]3(O)C[C@H](OC(=O)[C@H](O)[C@@H](NC(=O)c4ccccc4)c4ccccc4)C(C)=C1C3(C)C)[C@]1(OC(C)=O)CO[C@@H]1C[C@@H]2O` [PACLITAXEL], the GI50 was 0.1 µM with NCI-H460; 0.02 µM with 786-0; 5 nM with MCF7; under 0.1 µM in the series on PC-3; 10 nM in series [1]; 3 nM in the series with U-251. Further, the GI50 in the series with HT-29 amounted to 0.001 µM; in [2] it was 0.04 µM; in series [3], 0.2 µM; with K562, 0.1 µM. Also, the TGI in the series with NCI-H460 was 0.08 µM; with 786-0, 0.8 µM; with MCF7, 0.4 µM; with PC-3, under 0.03 µM; in series [1] it was 500 nM; with U-251 it was 0.1 µM. Also, the TGI with HT-29 was under 0.03 µM; in [2], 0.4 µM; in series [3], under 0.03 µM; with K562, 0.1 µM. Besides, it took 0.03 µM to inhibit growth in series [4] by half (GI50 at 48 h).
On to `C=C(C)[C@H]1CC=C(C)CC1` [D-LIMONENE], for which the GI50 was over 100 µM with NCI-H460; over 100 µM with 786-0; over 100000 nM in the series with MCF7; over 100 µM in the series on PC-3; over 100000 nM with U-251; over 100 µM in the series with HT-29. Besides, the results for the GI50 (in series [2]; in [3]; in the series on K562) were over 100 µM, over 100 µM and 23.9 µM, respectively. Moreover, the TGI with NCI-H460, in the series with 786-0, in the series with MCF7, with PC-3, in the series on U-251 and in the series on HT-29 was over 100 µM in each case. Also, the TGI (in [2]; in series [3]; in the series with Vero; with K562) was over 100 µM in each case. Besides, in series [4], the GI50 at 48 h is over 100 µM.
As to `CC1=CC[C@H](C(C)(C)N=C=S)CC1`, the concentration for 50% growth inhibition (GI50) in the series with NCI-H460 was over 100 µM; in the series on 786-0, over 100 µM; with MCF7 it was 57600 nM; in the series with PC-3, over 100 µM; with U-251 it was 29100 nM; with HT-29 it was over 100 µM. Besides, the GI50 is over 100 µM in series [2], over 100 µM in [3] and 4 µM with K562. For the same compound, the TGI in the series with NCI-H460, with 786-0, in the series with MCF7, with PC-3, with U-251 and in the series on HT-29 was over 100 µM in each case. Further, the TGI (in series [2]; in series [3]; in the series with Vero; with K562) was over 100 µM each time. In addition, the GI50 at 48 h in [4] was over 100 µM.
Turning to `CC1=CC[C@H](C(C)(C)NC(=S)NN)CC1`, the GI50 was 42 µM with NCI-H460; over 100 µM in the series on 786-0; 900 nM in the series with MCF7; 44.5 µM with PC-3; 200 nM with U-251; 60.1 µM in the series with HT-29. Besides, the figures for the concentration for 50% growth inhibition (GI50) (in series [2]; in [3]; in the series with K562) were 39.3 µM, 41.9 µM and over 100 µM, respectively. The TGI in the series on NCI-H460 was over 100 µM; in the series with 786-0 it was over 100 µM; with MCF7, 46.7 µM; in the series with PC-3 it was over 100 µM; with U-251 it was 10.1 µM; with HT-29 it was over 100 µM. For the same compound, the TGI (in [2]; in series [3]; in the series with Vero; in the series with K562) was over 100 µM each time. In [4], this compound gave a 50% growth inhibitory concentration (GI50) at 48 h of 49.5 µM.
